Columns and labels:
[1] = tested on: Rattus norvegicus; assay: Antiestrogenic activity in Sprague-Dawley rat assessed as reduction in estradiol induced uterine weight upto 0.06 ug, po after 8 days; type: functional; parameters: scale not given: the % may be the effect or the level left
In short: (§1)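 Immature ovariectomized female Sprague-Dawley rats (~55 g), groups of 12. Estradiol 0.03–0.05 given s.c. daily for 7 days, with test compound or letrozole reference at various doses up to 0.06 per animal, given orally in 0.5% carboxymethylcellulose. Controls received estradiol alone. Uterine weights were taken on day 8 and group means expressed as % reduction versus estradiol-only controls. Potency was taken relative to letrozole.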

[2] = tested on: MDA-MB-231; assay: Growth inhibition of human MDA-MB-231cells after 48 hrs by sulforhodamine B assay; type: functional; settings: MDA-MB-231, 48 h
In short: (§2)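 Cells were plated at 5000–40,000 cells/well, depending on doubling time, and preincubated 24 h at 37 °C in 5% CO2. Time-zero plates were TCA-fixed at drug addition. Compounds were dissolved in DMSO and tested at five concentrations (10-fold or ½-log dilutions) for 48 h. Cells were fixed with cold TCA, stained with 0.4% sulforhodamine B and read at 515 nm. GI50 was taken as the concentration giving 50% growth.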

[3] = tested on: MCF7; assay: Growth inhibition of human MCF7 cells after 48 hrs by sulforhodamine B assay; type: functional; settings: MCF7, 48 h; in short: as §2
[4] = tested on: T47D; assay: Growth inhibition of human T47D cells after 48 hrs by sulforhodamine B assay; type: functional; in short: as §2
[5] = tested on: NCI/ADR-RES; assay: Growth inhibition of human NCI/ADR-RES cells after 48 hrs by sulforhodamine B assay; type: functional; in short: as §2
[6] = Growth inhibition of human Hs 578T cells after 48 hrs by sulforhodamine B assay; type: functional; in short: as §2
[7] = tested on: MDA-MB-435; assay: Growth inhibition of human MDA-MB-435 cells after 48 hrs by sulforhodamine B assay; type: functional; settings: MDA-MB-435, 48 h; in short: as §2
[8] = tested on: MDA-N; assay: Growth inhibition of human MDA-N cells after 48 hrs by sulforhodamine B assay; type: functional; in short: as §2
[9] = tested on: BT-549; assay: Growth inhibition of human BT549 cells after 48 hrs by sulforhodamine B assay; type: functional; settings: BT-549, 48 h; in short: as §2
[10] = tested on: IGROV-1; assay: Growth inhibition of human IGROV1 cells after 48 hrs by sulforhodamine B assay; type: functional; settings: IGROV-1, 48 h; in short: as §2
[11] = tested on: OVCAR-3; assay: Growth inhibition of human OVCAR3 cells after 48 hrs by sulforhodamine B assay; type: functional; settings: OVCAR-3, 48 h; in short: as §2
[12] = tested on: OVCAR-5; assay: Growth inhibition of human OVCAR5 cells after 48 hrs by sulforhodamine B assay; type: functional; settings: OVCAR-5, 48 h; in short: as §2
[13] = tested on: OVCAR-8; assay: Growth inhibition of human OVCAR8 cells after 48 hrs by sulforhodamine B assay; type: functional; settings: OVCAR-8, 48 h; in short: as §2
[14] = tested on: OVCAR-4; assay: Growth inhibition of human OVCAR4 cells after 48 hrs by sulforhodamine B assay; type: functional; settings: OVCAR-4, 48 h; in short: as §2
[15] = tested on: SK-OV-3; assay: Growth inhibition of human SKOV3 cells after 48 hrs by sulforhodamine B assay; type: functional; settings: SK-OV-3, 48 h; in short: as §2
[16] = tested on: Rattus norvegicus; assay: Antiestrogenic activity in Sprague-Dawley rat assessed as reduction in estradiol induced uterine weight 0.06 ug, po after 8 days relative to letrozole; type: functional; in short: as §1
[17] = Acute toxicity in mouse after 24 hrs; type: organism-based; settings: in vivo
In short: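 Adult mice of both sexes, acclimatized 1 week (12 h light/dark, 21–23 °C), fasted 12 h before dosing. 30 mice in 6 groups of 5 each got a single oral gavage dose, at different dose levels, of a fine-powder aqueous suspension. LD50 was determined, with values as group means of five mice.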

Compound | Activity [1] [%] | GI50 [2] [µM] | GI50 [3] [µM] | GI50 [4] [µM] | GI50 [5] [µM] | GI50 [6] [µM] | GI50 [7] [µM] | GI50 [8] [µM] | GI50 [9] [µM] | GI50 [10] [µM] | GI50 [11] [µM] | GI50 [12] [µM] | GI50 [13] [µM] | GI50 [14] [µM] | GI50 [15] [µM] | potency ratio vs letrozole [16] | LD50 at 24 h [17] [mg/kg]
N#Cc1c(-c2nnc(-c3ccccc3)c3cn(-c4ccccc4)nc23)nn(-c2ccccc2)c1-c1ccccc1 | 32.59 | 8.84 | 9.53 | 21.8 | > 100 | 31.8 | 31.8 | 31.2 | 21.8 | 94.8 | 93.8 | > 100 | 68 | 63 | 32.8 | – | –
N#Cc1c(-c2nnc(-c3ccccc3)c3nn(-c4ccc(Cl)cc4)cc23)nn(-c2ccccc2)c1-c1ccccc1 | – | 6.42 | 43.8 | 38 | 2.28 | 16.8 | 23.8 | 63.8 | 38.8 | 93.4 | > 100 | 8.94 | 9.23 | 5.49 | > 100 | – | –
Cc1nnc(-c2nn(-c3ccccc3)c(-c3ccccc3)c2C#N)c2cn(-c3ccccc3)nc12 | 23.97 | > 100 | 8.46 | 9.14 | > 100 | 1.39 | > 100 | 38.4 | 96.8 | 92 | 96.8 | > 100 | > 100 | 56.4 | 36.8 | 1.1 | 32.5
CCOC(=O)c1nn(-c2ccccc2)cc1C(=O)c1nn(-c2ccccc2)c(-c2ccccc2)c1C#N | 23.98 | – | 5.49 | > 100 | > 100 | – | > 100 | 38.4 | 31.8 | > 100 | – | – | > 100 | > 100 | – | 1.1 | 122
CCOC(=O)c1nn(-c2ccc(Cl)cc2)cc1C(=O)c1nn(-c2ccccc2)c(-c2ccccc2)c1C#N | 34.86 | > 100 | > 100 | > 100 | > 100 | 65 | 71.8 | 62.3 | 39.8 | 93.2 | > 100 | 61.2 | 65.8 | 45.8 | 30.8 | 1.61 | 143
N#Cc1c(-c2nnc(O)c3nn(-c4ccccc4)cc23)nn(-c2ccccc2)c1-c1ccccc1 | 32.86 | 6.21 | > 100 | 2.95 | 2.76 | 46.8 | 21.8 | 13.8 | 44.8 | 92.2 | > 100 | 61.8 | 61.5 | 26.4 | 36.8 | 1.51 | 114
N#Cc1c(-c2nnc(O)c3nn(-c4ccc(Cl)cc4)cc23)nn(-c2ccccc2)c1-c1ccccc1 | 23.76 | > 100 | > 100 | > 100 | > 100 | > 100 | > 100 | > 100 | > 100 | 91.3 | 33.4 | 32.8 | 3.23 | 4.38 | 30.8 | 1.09 | 322
N#Cc1c(C(=O)c2cn(-c3ccc(Cl)cc3)nc2C(=O)Nc2ccccc2)nn(-c2ccccc2)c1-c1ccccc1 | 34.87 | > 100 | > 100 | 33 | > 100 | 8.84 | 2.03 | > 100 | 11.8 | 99.5 | 23.8 | > 100 | > 100 | 28.4 | 9.42 | 1.61 | 101
Cc1ccc(-n2cc(C(=O)c3nn(-c4ccccc4)c(-c4ccccc4)c3C#N)c(C(=O)Nc3ccccc3)n2)cc1 | 34.65 | 6.27 | 34.4 | 30.8 | 2.48 | 63.2 | 2.23 | 5.49 | > 100 | 16.6 | 7.66 | 9.72 | 9.52 | 7.56 | 9.42 | 1.6 | 122
N#Cc1c(C(=O)c2cn(-c3ccccc3)nc2-c2ccccc2)nn(-c2ccccc2)c1-c1ccccc1 | 23.54 | 49.8 | 33.3 | 28 | 98 | > 100 | 61 | 3.36 | 1.12 | > 100 | 4.94 | 6.23 | 9.83 | 5.49 | > 100 | 1.08 | 122
Cc1ccc(-n2cc(C(=O)c3nn(-c4ccccc4)c(-c4ccccc4)c3C#N)c(C(=O)c3nn(-c4ccccc4)c(-c4ccccc4)c3C#N)n2)cc1 | 32.43 | > 100 | 0.061 | 25.7 | > 100 | 37.4 | > 100 | 26.8 | 2.47 | 0.022 | 99.8 | 36.8 | 20.3 | 30.4 | 38.8 | 1.49 | 211
